Published values pooled from the literature.
Lines come from different studies, so protocols differ.
Target: Tyrosine-protein kinase Lyn (LYN, Homo sapiens, UniProt P07948)

Compound | assay | conditions | endpoint | value
Cn1c2c(c3ccc(Cl)c(Cl)c31)C(C#N)C1(CCN(C(=O)OC(C)(C)C)CC1)NC2=O (racemic) | thermal stability, DSF | 10 µM | ΔTm | 0 °C
CNCc1ccccc1-c1csc([C@H](C)Nc2nc(C)nc3cc(OC)c(OC)cc23)c1 | cell-free assay, competition with immobilised ligand | 1 µM | remaining binding | 100%
Cc1cnc(NC2CCOCC2)nc1-n1cnc(C(=O)NC(CN)c2cc(F)cc(Cl)c2)c1 (stereo not drawn) | enzyme activity, inhibitor, radiometric | 1 µM | remaining activity | 84%
Cn1c2c(c3ccccc31)C(C#N)C(C)(C)NC2=O (stereo not drawn) | thermal stability, DSF | 10 µM | ΔTm | 0 °C
Cc1sc(C(=O)NC2COC2)cc1-n1cc(NC(=O)Nc2c(F)cccc2Cl)cn1 | enzyme activity, inhibitor | 10 µM | remaining activity | 106%
CCN1CCC2(CC1)NC(=O)c1c(c3ccc(Cl)c(Cl)c3n1C)C2C#N (racemic) | thermal stability, DSF | 10 µM | ΔTm | 0 °C
CC(C)(C)c1nc2c(s1)c1nc(N)ncc1c1ccc(NS(=O)(=O)c3c(F)cccc3F)c(F)c12 | enzyme activity, inhibitor, radiometric | 1 µM | remaining activity | 87%
CNC(=O)c1cc2c(Oc3ccc(NC(=O)C4(C(=O)Nc5ccc(F)cc5)CC4)cc3)ccnc2cc1OC | enzyme activity, inhibitor, radiometric | 1 µM | inhibition | 99%
O=C1Nc2ccc(Cl)cc2C1=Cc1cc(Cl)c(O)c(Cl)c1 | cell-free assay | 0.5 µM | remaining signal | 81.6%
CNC(=O)c1cc(Oc2ccc(NC(=O)Nc3ccc(Cl)c(C(F)(F)F)c3)cc2)ccn1 | enzyme activity, inhibitor | 0.3 µM | inhibition | 10%
O=c1cc(-c2cccc3c2Sc2ccccc2S3)oc(N2CCOCC2)c1 | enzyme activity, inhibitor | 0.5 µM | remaining activity | 106%
Cc1ccc(NC(=O)c2ccc(C)c(C(F)(F)F)c2)cc1C#Cc1nn(C2CCC(O)CC2)c2ncnc(N)c12 (stereo not drawn) | cell-free assay, inhibitor | 10 µM | remaining signal | 0%
Cc1ccc(C(=O)Nc2ccc(CN3CCN(C)CC3)c(C(F)(F)F)c2)cc1C#Cc1cnc2cccnn12 | enzyme activity, inhibitor | 23.5 nM | remaining activity | 0.65%
Cc1ccc(NC(=O)c2ccc(CN3CCN(C)CC3)cc2)cc1Nc1nccc(-c2cccnc2)n1 | enzyme activity, inhibitor | 0.5 µM | activity vs control | 59.6%
CC(C)(O)c1cncc(-c2nc3ccc(F)cc3n2C2CC2)c1 | cell-free assay, competition with immobilised ligand | 1 µM | remaining binding | 100%
CC(C)c1ccc(NC(=O)c2cccs2)c(-c2nc3ccccc3[nH]c2=O)c1 | enzyme activity, inhibitor | 1 µM | activity vs control | 83%
O=C(NC[C@@H]1[C@H]2CN(C(=O)OCc3cc(C(F)(F)F)cc(C(F)(F)F)c3)C[C@@H]12)c1ccc2[nH]nnc2c1 | cell-free assay, competition with immobilised ligand | 1 µM | remaining binding | 100%
Cn1c2c(c3ccc(Cl)c(Cl)c31)C(C#N)C(C)(C)NC2=O (stereo not drawn) | thermal stability, DSF | 10 µM | ΔTm | 0.1 °C

Compound | assay | conditions | endpoint | value
CN(C(=O)c1ccccc1)c1cc(N(C)c2ccc3c(c2)CCc2ccc(C(=O)NCCN4CCOCC4)cc2C3=O)ccc1F | cell-free assay, competition with immobilised ligand | 1 µM | remaining binding | 86%
O=C1c2ccccc2-c2n[nH]c3cccc1c23 | enzyme activity, inhibitor | 0.5 µM | activity vs control | 97%
Cn1c2c(Cl)c(Cl)ccc2c2cc[nH]c(=O)c21 | thermal stability, DSF | 10 µM | ΔTm | 0 °C
Nc1ncnc2occ(-c3ccc(NC(=O)Nc4cc(C(F)(F)F)ccc4F)cc3)c12 | enzyme activity, inhibitor | 20 µM | remaining activity | 1.4%
Cn1c2c(Cl)c(Cl)ccc2c2cc(N)[nH]c(=O)c21 | thermal stability, DSF | 10 µM | ΔTm | 0.3 °C
Cc1cc(NC(=O)c2cccc3cc(-c4cccc5[nH]nc(N)c45)ccc23)ccc1F | enzyme activity, inhibitor | 0.1 µM | activity vs control | 88%
CNCc1ccc(-c2cc(-c3nc(-c4ccc(S(=O)(=O)C(C)C)cc4)cnc3N)on2)cc1 | enzyme activity, inhibitor | 2 µM | inhibition | 53%
CN(C)C(=O)Cn1cc(-c2nc(C3(c4ccc(-c5cnc(N)nc5)cc4)CC3)no2)cn1 | cell-free assay, competition with immobilised ligand | 1 µM | remaining binding | 79%
CCN(CC)CCNC(=O)c1c(C)[nH]c(/C=C2\C(=O)Nc3ccc(F)cc32)c1C | enzyme activity, inhibitor | 0.3 µM | inhibition | 42%
CS(=O)(=O)c1cc(C2(NC(=O)c3cncc4c3cnn4-c3ccc(F)cc3)CC2)ccn1 | cell-free assay, competition with immobilised ligand | 1 µM | remaining binding | 100%
CCN(CC)CCNC(=O)c1c(C)[nH]c(/C=C2\C(=O)Nc3ccc(Cl)cc32)c1C | enzyme activity, inhibitor | 0.5 µM | remaining activity | 6.34%
CCN(CC)c1ccc(C2=NNC(=O)CC2C)cc1[N+](=O)[O-] (stereo not drawn) | enzyme activity, inhibitor | 10 µM | remaining activity | 114%
CC1=C(C#N)[C@@H](c2ccc3[nH]nc(C)c3c2)C(C#N)=C(c2ccc(Cl)cc2)N1 | cell-free assay, competition with immobilised ligand | 1 µM | remaining binding | 96.8%
CC(C)(O)[C@H]1CC[C@H](Nc2ccc3ncc(-c4cccc(C(F)(F)F)c4)n3n2)CC1 | enzyme activity, inhibitor | 1 µM | remaining activity | 41.9%
CN(C)S(=O)(=O)c1ccc2c(c1)/C(=C/c1cc3c([nH]1)CCCC3)C(=O)N2 | cell-free assay | 0.5 µM | remaining signal | 16.2%
C[C@H](NC(=O)c1cnc2n1[C@](C)(Cc1ccc(C#N)cc1)C(=O)N2c1cc(Cl)c(F)c(Cl)c1)C(=O)NC1(c2ccccn2)CC1 | cell-free assay, competition with immobilised ligand | 1 µM | remaining binding | 100%
Cn1c2c(Cl)c(Cl)ccc2c2cn[nH]c(=O)c21 | thermal stability, DSF | 10 µM | ΔTm | -0.1 °C
Cc1ccc(Nc2nccc(N(C)c3ccc4c(C)n(C)nc4c3)n2)cc1S(N)(=O)=O | enzyme activity, inhibitor | 0.5 µM | remaining activity | 52.1%
